From ChEMBL document CHEMBL1156500, “Characterization of the metabolic activation of hepatitis C virus nucleoside inhibitor beta-D-2'-Deoxy-2'-fluoro-2'-C-methylcytidine (PSI-6130) and identification of a novel active 5'-triphosphate species” (J Biol Chem, 2007) come the findings set out here.

Each structure is given as a SMILES string.

The test system of data set [1] is Hepatocyte. Nature of the data set: Drug uptake in human hepatocyte at 25 uM after 24 hrs assessed as 1-((2R,3R,4R,5R)-3-fluoro-4-hydroxy-5-(hydroxymethyl)-3-methyl-tetrahydrofuran-2-yl)pyrimidine-2,4(1H,3H)-dione di phosphate level per 10^6 cells. In kind it is ADME, cell-based. The following applies: hepatocytes. In outline:
(§1)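 Primary human hepatocytes from 3 donors were plated on collagen and recovered for ≥18 h. They were exposed for 24 h, in duplicate, to 0–250 μM drug: 3H-labelled material diluted with unlabelled compound. Total intracellular radioactivity and individual phosphates were measured in methanol extracts by SAX HPLC with radiometric detection. Results are pmol/10^6 cells, mean ± S.D.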

In data set [2] the test system is Hepatocyte. Nature of the data set: Drug uptake in human hepatocyte at 2 uM after 24 hrs assessed as 4-amino-1-((2R,3R,4R,5R)-3-fluoro-4-hydroxy-5-(hydroxymethyl)-3-methyl-tetrahydrofuran-2-yl)[…]-2(1H)-one tri phosphate level per 10^6 cells. The following applies: hepatocytes. The format is ADME, cell-based. A digest of the protocol: (§2)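 Primary human hepatocytes from 4 donors were plated at 1.5 million cells/well on collagen and recovered for ≥18 h. They were dosed with 3H-labelled drug at 2 μM (10 μCi/ml) for 1–72 h, in duplicate, at 37°C. Cold 60% methanol extracts were run on SAX ion-exchange HPLC with radiometric detection and compared with reference standards. Results are pmol/10^6 cells, mean ± S.D.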

Data set [3] concerns Hepatocyte. Nature of the data set: Drug uptake in human hepatocyte at 25 uM after 24 hrs assessed as 1-((2R,3R,4R,5R)-3-fluoro-4-hydroxy-5-(hydroxymethyl)-3-methyl-tetrahydrofuran-2-yl)pyrimidine-2,4(1H,3H)-dione tri phosphate level per 10^6 cells. In kind it is ADME, cell-based. The conditions noted are these: hepatocytes. A digest of the protocol: as §1
For data set [4], the system named is Hepatocyte. The experiment in a line: Drug uptake in human hepatocyte at 250 uM after 24 hrs assessed as 4-amino-1-((2R,3R,4R,5R)-3-fluoro-4-hydroxy-5-(hydroxymethyl)-3-methyl-tetrahydrofuran-2-yl)pyrimidin-2(1H)-one tri phosphate level per 10^6 cells. In kind it is ADME, cell-based. The following applies: hepatocytes. In outline:
as §1

A further data set concerns Hepatitis C virus. The experiment in a line: Antiviral activity against HCV 1b Con1 in 2209-23 cells after 72 hrs by luciferase based replicon assay. The format is functional, organism-based, Hepacivirus hominis. The following applies: genotype 1b Con 1, 2209-23, 72 h. In outline:
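Huh7-derived 2209-23 cells carrying a bicistronic genotype 1b Con1 subgenomic HCV replicon with a Renilla luciferase reporter of RNA replication. Cells were exposed to compound for 72 h, and dose-dependent reduction of luciferase activity was measured to give IC50.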
On the technique in general: A replicon is a self-replicating genome or part of one, used to study replication in cells.

Data set [5] deals with Hepatocyte. Nature of the data set: Drug uptake in human hepatocyte at 2 uM after 48 hrs assessed as 4-amino-1-((2R,3R,4R,5R)-3-fluoro-4-hydroxy-5-(hydroxymethyl)-3-methyl-tetrahydrofuran-2-yl)pyrimitrin-2(1H)-one tri phosphate level per 10^6 cells. The following applies: hepatocytes. The format is ADME, cell-based. A digest of the protocol:
as §2

The test system of data set [6] is Hepatocyte. Nature of the data set: Drug uptake in human hepatocyte at 2 uM after 48 hrs assessed as 1-((2R,3R,4R,5R)-3-fluoro-4-hydroxy-5-(hydroxymethyl)-3-methyl-tetrahydrofuran-2-yl)pyrimitrine-2,4(1H,3H)-trione tri phosphate level per 10^6 cells. In kind it is ADME, cell-based. The conditions noted are these: hepatocytes. In outline: as §2
Data set [7] deals with Hepatocyte. Nature of the data set: Drug uptake in human hepatocyte at 10 uM after 24 hrs assessed as 1-((2R,3R,4R,5R)-3-fluoro-4-hydroxy-5-(hydroxymethyl)-3-methyl-tetrahydrofuran-2-yl)pyrimidine-2,4(1H,3H)-dione tri phosphate level per 10^6 cells. In kind it is ADME, cell-based. The following applies: hepatocytes. A digest of the protocol:
as §1

Data set [8] concerns Hepatocyte. Nature of the data set: Drug uptake in human hepatocyte at 2 uM after 24 hrs assessed as 1-((2R,3R,4R,5R)-3-fluoro-4-hydroxy-5-(hydroxymethyl)-3-methyl-tetrahydrofuran-2-yl)pyrimidine-2,4(1H,3H)-dione di phosphate level per 10^6 cells. The format is ADME, cell-based. The conditions noted are these: hepatocytes. A digest of the protocol:
as §1

In data set [9] the test system is Hepatocyte. The experiment in a line: Drug uptake in human hepatocyte at 10 uM after 24 hrs assessed as 1-((2R,3R,4R,5R)-3-fluoro-4-hydroxy-5-(hydroxymethyl)-3-methyl-tetrahydrofuran-2-yl)pyrimidine-2,4(1H,3H)-dione di phosphate level per 10^6 cells. In kind it is ADME, cell-based. The following applies: hepatocytes. In outline:
as §1

The subject of data set [10] is Hepatocyte. The experiment in a line: Drug uptake in human hepatocyte at 100 uM after 24 hrs assessed per 10^6 cells. The format is ADME, cell-based. The conditions noted are these: hepatocytes. A digest of the protocol: as §1
Data set [11] concerns Hepatocyte. Nature of the data set: Drug uptake in human hepatocyte at 50 uM after 24 hrs assessed per 10^6 cells. The format is ADME, cell-based. The following applies: hepatocytes. In outline: as §1
In data set [12] the test system is Hepatocyte. The experiment in a line: Drug uptake in human hepatocyte at 10 uM after 24 hrs assessed as 4-amino-1-((2R,3R,4R,5R)-3-fluoro-4-hydroxy-5-(hydroxymethyl)-3-methyl-tetrahydrofuran-2-yl)pyrimidin-2(1H)-one di phosphate level per 10^6 cells. The format is ADME, cell-based. The following applies: hepatocytes. A digest of the protocol: as §1
Data set [13] has as its system Hepatocyte. The experiment in a line: Drug uptake in human hepatocyte at 100 uM after 24 hrs assessed as 1-((2R,3R,4R,5R)-3-fluoro-4-hydroxy-5-(hydroxymethyl)-3-methyl-tetrahydrofuran-2-yl)pyrimidine-2,4(1H,3H)-dione di phosphate level per 10^6 cells. In kind it is ADME, cell-based. The conditions noted are these: hepatocytes. A digest of the protocol:
as §1

For data set [14], the system named is Hepatocyte. Nature of the data set: Drug uptake in human hepatocyte at 250 uM after 24 hrs assessed as 1-((2R,3R,4R,5R)-3-fluoro-4-hydroxy-5-(hydroxymethyl)-3-methyl-tetrahydrofuran-2-yl)pyrimidine-2,4(1H,3H)-dione tri phosphate level per 10^6 cells. The format is ADME, cell-based. The conditions noted are these: hepatocytes. A digest of the protocol: as §1

Data set [15] concerns Hepatocyte. Nature of the data set: Drug uptake in human hepatocyte at 250 uM after 24 hrs assessed per 10^6 cells. The format is ADME, cell-based. The conditions noted are these: hepatocytes. In outline: as §1
Data set [16] concerns Hepatocyte. Nature of the data set: Drug uptake in human hepatocyte at 2 uM after 1 hr assessed per 10^6 cells. The format is ADME, cell-based. The conditions noted are these: hepatocytes. In outline:
as §2

The subject of data set [17] is Hepatocyte. The experiment in a line: Drug uptake in human hepatocyte at 2 uM after 24 hrs assessed per 10^6 cells. The format is ADME, cell-based. The following applies: hepatocytes.
Data set [18] concerns Hepatocyte. Nature of the data set: Drug uptake in human hepatocyte at 10 uM after 24 hrs assessed per 10^6 cells. The following applies: hepatocytes. The format is ADME, cell-based. A digest of the protocol: as §1
Data set [19] relates to Hepatocyte. The experiment in a line: Drug uptake in human hepatocyte at 25 uM after 24 hrs assessed per 10^6 cells. The format is ADME, cell-based. The conditions noted are these: hepatocytes. In outline:
as §1

Consider `C[C@@]1(F)[C@H](O)[C@@H](CO)O[C@H]1n1ccc(N)nc1=O`, for which the Drug uptake with Hepatocyte [1] was determined as 9.5 pmol; with Hepatocyte [2], 1.1 pmol; with Hepatocyte [3] it was 21.7 pmol; with Hepatocyte [4], 40.4 pmol; in the data set with Hepatocyte [5], 1.3 pmol; in the data set with Hepatocyte [6], 2 pmol. Also, the Drug uptake in the data set with Hepatocyte [7] is 9.6 pmol; in the data set with Hepatocyte [8] it was 0.9 pmol; in the data set with Hepatocyte [9], 4.8 pmol; with Hepatocyte [10], 1529.9 pmol; in the data set on Hepatocyte [11], 847.9 pmol; in the data set with Hepatocyte [12] it was 2.4 pmol. Moreover, the Drug uptake in the data set with Hepatocyte [13] is on record as 34.7 pmol; with Hepatocyte [14], 84 pmol; in the data set on Hepatocyte [15] it was 3591.3 pmol; in the data set with Hepatocyte [16] it was 30.4 pmol; with Hepatocyte [17], 34.5 pmol; with Hepatocyte [18], 165.5 pmol. This compound also yielded a Drug uptake in the data set with Hepatocyte [19] of 439.1 pmol. Moreover, the IC50 with Hepatitis C virus amounted to 600 nM.

What is called IC50 is the concentration needed to halve the response being measured.
